{"source": "ChEMBL document CHEMBL1255261", "about": "“Lethal mutagenesis of picornaviruses with N-6-modified purine nucleoside analogues” (Antimicrob Agents Chemother, 2008)", "key": {"Coxsackievirus [1]": {"test_system": "Coxsackievirus", "assay": "Antiviral activity against Coxsackievirus infected in compound pre-treated HeLaS3 cells assessed as reduction in viral titer at 2 mM after 6 hrs relative to control", "type": "functional, HeLa S3", "set-up": "scale not given: the % may be the effect or the level left", "how_it_was_run": "(§1)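 HeLa S3 cells pretreated with nucleoside (0.5 or 2 mM) for 1 h, then infected with CVB3 at MOI 5. Fresh medium containing the analogue was added and infection ran 6 h at 37°C. Cell-associated virus was collected by freeze-thaw and titrated on HeLa S3 monolayers. Result is percent reduction in titer versus untreated infection.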"}, "[2]": {"assay": "Cytotoxicity against human HeLaS3 cells assessed cell viability at 2 mM after 24 hrs by Alamar blue assay", "type": "cell-based, HeLa S3", "conditions": "read-out: Activity", "how_it_was_run": "(§2)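 HeLa S3 cells were seeded at 2 × 10^3 per well in DMEM/F-12 with 2% FBS and allowed to adhere 1 h at 37°C. Nucleoside in medium (0.05–2 mM) was added with continuous exposure at 37°C. Resazurin (Alamar blue) was added 6 h before the 24 h read. Percent reduction was taken from A570 corrected by A590 and normalized to vehicle (DMSO) cells set at 100%. Triplicate wells, mean ± SD.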"}, "Enterovirus C [3]": {"test_system": "Enterovirus C", "assay": "Antiviral activity against Poliovirus infected in compound pre-treated HeLaS3 cells assessed as reduction in viral titer at 2 mM after 6 hrs relative to control", "type": "functional, HeLa S3", "set-up": "scale not given: the % may be the effect or the level left", "how_it_was_run": "(§3)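 HeLa S3 cells (DMEM/F-12, 2% dialyzed FBS, 37°C, 5% CO2) pretreated 1 h with nucleoside (0.5 or 2 mM), then infected with PV at MOI 5. Fresh medium with analogue added, infection run 6 h at 37°C. Cell-associated virus collected by freeze-thaw and titred on HeLa S3 monolayers. Result given as percent titer reduction versus untreated control.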"}, "[4]": {"assay": "Cytotoxicity against human HeLaS3 cells assessed cell viability at 0.05 after 24 hrs by Alamar blue assay", "type": "cell-based, HeLa S3", "conditions": "read-out: Activity", "how_it_was_run": "as §2"}, "[5]": {"assay": "Metabolic stability in human HeLaS3 cells assessed as JA28-triphosphate at 0.5 mM after 2 hrs by reverse-phase HPLC", "type": "ADME, cell-based", "conditions": "hela s3, 2 h, 500 µM", "how_it_was_run": "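Suspension-adapted HeLa S3 cells at 5 × 10^6 cells/ml in S-MEM with 2% dialyzed FBS were pretreated with actinomycin D (2.5 μg/ml, 15 min, 37°C). Nucleoside was then added to 0.5 mM final with 1% DMSO, 2 h at 37°C. Cells were extracted with ice-cold 0.6 M TCA, then trioctylamine/trichlorotrifluoroethane. Aqueous layer was run on C18 reversed-phase HPLC (CH3CN gradient in KH2PO4, pH 6.0). Triphosphate was identified by retention time and UV spectrum against synthesized standard.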"}, "Enterovirus C [6]": {"test_system": "Enterovirus C", "assay": "Antiviral activity against Poliovirus infected in compound pre-treated HeLaS3 cells assessed as reduction in viral titer at 0.5 mM after 6 hrs relative to control", "type": "functional, HeLa S3", "set-up": "scale not given: the % may be the effect or the level left", "how_it_was_run": "as §3"}, "Coxsackievirus [7]": {"test_system": "Coxsackievirus", "assay": "Antiviral activity against Coxsackievirus infected in compound pre-treated HeLaS3 cells assessed as reduction in viral titer at 0.5 mM after 6 hrs relative to control", "type": "functional, HeLa S3", "set-up": "scale not given: the % may be the effect or the level left", "how_it_was_run": "as §1"}}, "data": [{"compound": "NNc1nc(N)nc2c1ncn2[C@@H]1O[C@H](CO)[C@@H](O)[C@H]1O", "values": [{"measurement": "Activity", "setting": "Coxsackievirus [1]", "value": 95, "unit": "%"}, {"measurement": "viability at 24 h, 2000 µM", "setting": "[2]", "value": 57, "unit": "%"}, {"measurement": "Activity", "setting": "Enterovirus C [3]", "value": 97, "unit": "%"}]}, {"compound": "OC[C@H]1O[C@@H](n2cnc3c(NO)ncnc32)[C@H](O)[C@@H]1O", "values": [{"measurement": "viability at 24 h", "setting": "[4]", "value": 61, "unit": "%"}, {"measurement": "Stability", "setting": "[5]", "value": "Stable"}, {"measurement": "Activity", "setting": "Enterovirus C [6]", "value": 98, "unit": "%"}, {"measurement": "Activity", "setting": "Coxsackievirus [7]", "value": 97, "unit": "%"}]}, {"compound": "CO/N=c1/[nH]cnc2c1ncn2[C@@H]1O[C@H](CO)[C@@H](O)[C@H]1O", "values": [{"measurement": "Activity", "setting": "Coxsackievirus [1]", "value": 22, "unit": "%"}, {"measurement": "Activity", "setting": "Enterovirus C [3]", "value": 81, "unit": "%"}]}, {"compound": "NNc1ncnc2c1ncn2[C@@H]1O[C@H](CO)[C@@H](O)[C@H]1O", "values": [{"measurement": "viability at 24 h", "setting": "[4]", "value": 56, "unit": "%"}, {"measurement": "Activity", "setting": "Enterovirus C [6]", "value": 99.7, "unit": "%"}, {"measurement": "Activity", "setting": "Coxsackievirus [7]", "value": 99.9, "unit": "%"}]}, {"compound": "CO/N=c1/[nH]c(N)nc2c1ncn2[C@@H]1O[C@H](CO)[C@@H](O)[C@H]1O", "values": [{"measurement": "Activity", "setting": "Coxsackievirus [1]", "value": 0, "unit": "%"}, {"measurement": "Activity", "setting": "Enterovirus C [3]", "value": 45, "unit": "%"}]}, {"compound": "CN(N)c1ncnc2c1ncn2[C@@H]1O[C@H](CO)[C@@H](O)[C@H]1O", "values": [{"measurement": "Activity", "setting": "Coxsackievirus [1]", "value": 0, "unit": "%"}, {"measurement": "Activity", "setting": "Enterovirus C [3]", "value": 35, "unit": "%"}]}, {"compound": "Nc1nc2c(ncn2[C@@H]2O[C@H](CO)[C@@H](O)[C@H]2O)/c(=N\\O)[nH]1", "values": [{"measurement": "Activity", "setting": "Coxsackievirus [1]", "value": 99.99, "unit": "%"}, {"measurement": "viability at 24 h, 2000 µM", "setting": "[2]", "value": 37, "unit": "%"}, {"measurement": "Activity", "setting": "Enterovirus C [3]", "value": 99.97, "unit": "%"}]}, {"compound": "CN(N)c1nc(N)nc2c1ncn2[C@@H]1O[C@H](CO)[C@@H](O)[C@H]1O", "values": [{"measurement": "Activity", "setting": "Coxsackievirus [1]", "value": 11, "unit": "%"}, {"measurement": "Activity", "setting": "Enterovirus C [3]", "value": 88, "unit": "%"}]}]}
